Measurements as given in ChEMBL document CHEMBL1153823, “Design, synthesis, and biological evaluation of new 5-HT4 receptor agonists: application as amyloid cascade modulators and potential therapeutic utility in Alzheimer's disease” (J Med Chem, 2009).
Active and inactive are the calls of the source. No cut-off for these calls is given here.

Experiments:
[1] = molecular target: T1, 5-hydroxytryptamine receptor 4 (Homo sapiens, UniProt Q13639); assay: Agonist activity at human 5HT4 isoform E receptor expressed in rat C6 cells assessed as cAMP accumulation at 10 nM by radio-immunoassay relative to 5HT; format: functional, cell-based
T1 sequence (Q13639 whole entry, canonical isoform): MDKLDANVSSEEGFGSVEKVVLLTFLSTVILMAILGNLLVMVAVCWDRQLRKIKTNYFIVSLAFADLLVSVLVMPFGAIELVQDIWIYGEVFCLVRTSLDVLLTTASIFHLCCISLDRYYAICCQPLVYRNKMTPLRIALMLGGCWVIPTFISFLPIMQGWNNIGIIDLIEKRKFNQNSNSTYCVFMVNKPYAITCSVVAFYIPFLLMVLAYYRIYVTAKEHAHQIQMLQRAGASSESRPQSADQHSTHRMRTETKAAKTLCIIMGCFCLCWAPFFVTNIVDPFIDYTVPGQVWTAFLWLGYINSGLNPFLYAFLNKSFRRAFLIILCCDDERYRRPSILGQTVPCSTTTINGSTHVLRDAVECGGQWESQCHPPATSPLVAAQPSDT
Outline: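 C6 glial cells stably transfected with h5-HT4(e)R, grown to confluence, serum-free 4 h, then preincubated 15 min in serum-free medium with 5 mM theophylline and 10 µM pargyline. […] Stopped with ice-cold perchloric acid; cAMP by radioimmunoassay; response normalized to 5-HT maximum.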

[2] = molecular target: T1, 5-hydroxytryptamine receptor 4; assay: Agonist activity at human 5HT4 isoform E receptor expressed in rat C6 cells assessed as cAMP accumulation by radio-immunoassay relative to 5HT; format: functional, cell-based
Outline: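 C6 glial cells stably transfected with h5-HT4(e)R, grown to confluence, serum-free 4 h, then preincubated 15 min in serum-free medium with 5 mM theophylline and 10 µM pargyline.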

[3] = molecular target: T1, 5-hydroxytryptamine receptor 4; assay: Displacement of [3H]GR-113808 from human 5HT4 isoform E receptor expressed in rat C6 cells by liquid scintillation counting; format: cell-based
[4] = molecular target: T1, 5-hydroxytryptamine receptor 4; assay: Displacement of [3H]GR-113808 from human 5HT4 isoform E receptor expressed in rat C6 cells at 10 nM by liquid scintillation counting; format: cell-based
[5] = Inhibition of amyloid beta (25-35) polymerization assessed as inhibition of fibril formation at 10 uM by UV-visible measurement
Outline: (§1)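 Aβ25-35 (100 µM final) with agonist (10 µM final, added in MeOH) in 10 mM phosphate buffer pH 7.2, prepared at 4 °C. UV-visible spectra 190–600 nm at 15 °C read after 6 h; agonist-alone spectra subtracted, Aβ-alone control run in parallel. At least three independent measurements. IC50 obtained by least-squares sigmoidal fit, for agonists at least as active as curcumin.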

[6] = Inhibition of amyloid beta (25-35) polymerization assessed as inhibition of fibril formation by UV-visible measurement; outline: as §1
Mus musculus [7] = assay: Increase in sAPPalpha levels in C57BL/6J mouse brain cortex at 5 mg/kg, sc after 90 mins by Western blot; format: functional, organism-based; design: dose 5 mg/kg
Outline: (§2)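 Male C57BL/6j mice, 8 weeks, 23–27 g, 7–9 per group, single subcutaneous dose 5 mg/kg in 0.9% NaCl (saline controls 5 mL/kg). Killed 90 min later. Hippocampus and cortex sonicated in Tris/NaCl with protease inhibitors, spun 100000g 45 min. sAPPα immunoblot, normalized to β-actin densitometry, expressed as % of saline controls. One-way ANOVA with PLSD.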

Mus musculus [8] = assay: Increase in sAPPalpha levels in C57BL/6J mouse brain hippocampus at 5 mg/kg, sc after 90 mins by Western blot; format: functional, organism-based; design: dose 5 mg/kg; outline: as §2

SMILES	Emax [1] [%]	Activity [4] [%]	other results
COc1cc(N)c(Cl)cc1C(=O)OCCN1CCC(CNC(=O)CCCNS(=O)(=O)c2ccc(C)cc2)CC1	> 70	> 50	EC50 [2]: 68 nM; Ki [3]: 2 nM
COc1cc(N)c(Cl)cc1C(=O)OCCN1CCC(CNC(=O)CCc2ccccc2)CC1	20	20	
COc1cc(N)c(Cl)cc1C(=O)OCCN1CCC(CNC(=O)CCCNS(=O)(=O)c2ccc(-c3ccccc3)cc2)CC1	< 10	10	
COc1cc(N)c(Cl)cc1C(=O)OCCN1CCC(CNC(=O)C(C)C)CC1	10	20	
COc1cc(N)c(Cl)cc1C(=O)OCCN1CCC(NC(=O)CCc2ccccc2)CC1	< 10	20	
COc1cc(N)c(Cl)cc1C(=O)OCCN1CCC(NC(=O)CSc2ccccc2)CC1	< 10	20	
COc1cc(N)c(Cl)cc1C(=O)OCCN1CCC(NC(=O)Cc2ccc([N+](=O)[O-])cc2)CC1	20	20	
CCCC(=O)NC1CCN(CCOC(=O)c2cc(Cl)c(N)cc2OC)CC1		0	
COc1cc(N)c(Cl)cc1C(=O)OCCN1CCC(NC(=O)CCCNS(=O)(=O)c2ccc(C)cc2)CC1	10	10	
COc1cc(N)c(Cl)cc1C(=O)OCCN1CCC(CNC(=O)CCC2CCCCC2)CC1	> 50	10	
COc1cc(/C=C/C(=O)CC(=O)/C=C/c2ccc(O)c(OC)c2)ccc1O [CURCUMIN]			inhibition [5]: 45%; IC50 [6]: 10000 nM
COc1cc(N)c(Cl)cc1C(=O)OCCN1CCC(CNC(=O)CC(C)C)CC1	40	20	
CCCC(=O)NCC1CCN(CCOC(=O)c2cc(Cl)c(N)cc2OC)CC1	< 10	20	
COc1cc(N)c(Cl)cc1C(=O)OCCN1CCC(CNC(=O)Cc2ccc(Br)cc2)CC1	0	40	
COc1cc(N)c(Cl)cc1C(=O)OCCN1CCC(CNC(=O)Cc2ccc([N+](=O)[O-])cc2)CC1	> 50	40	
COc1cc(N)c(Cl)cc1C(=O)OCCN1CCC(NC(=O)CCCNCCCc2ccc(CCCNCCCC(=O)NC3CCN(CCOC(=O)c4cc(Cl)c(N)cc4OC)CC3)cc2)CC1	> 50	10	inhibition [5]: 49%; IC50 [6]: 9000 nM; Activity (Mus musculus [7]): Active; EC50 [2]: 9 nM; Activity (Mus musculus [8]): Active; Ki [3]: 14 nM
COc1cc(N)c(Cl)cc1C(=O)OCCN1CCC(CNC(=O)CSc2ccccc2)CC1	< 10	30	
COc1ccc(OC)c(CC(=O)NCC2CCN(CCOC(=O)c3cc(Cl)c(N)cc3OC)CC2)c1	10	40	
COc1cc(N)c(Cl)cc1C(=O)OCCN1CCC(CNC(=O)CCCCc2ccccc2)CC1	10	10	
COc1cc(N)c(Cl)cc1C(=O)OCCN1CCC(NC(=O)CCCNCCCc2ccccc2)CC1	50		Ki [3]: 12 nM
COc1cc(N)c(Cl)cc1C(=O)OCCN1CCC(CNC(=O)Cc2ccccc2Cl)CC1	20	> 50	
COc1ccc(OC)c(/C=C/C(=O)NCC2CCN(CCOC(=O)c3cc(Cl)c(N)cc3OC)CC2)c1		20	

SMILES	Emax [1] [%]	Activity [4] [%]	other results
COc1cc(N)c(Cl)cc1C(=O)OCCN1CCC(CNC(=O)CCc2cccs2)CC1	30	30	
COc1cc(N)c(Cl)cc1C(=O)OCCN1CCC(NC(=O)c2cccs2)CC1	< 10	20	
COc1cc(N)c(Cl)cc1C(=O)OCCN1CCCCC1	45	40	
COc1cc(N)c(Cl)cc1C(=O)OCCN1CCC(CNC(=O)c2ccsc2)CC1	0	10	
COc1cc(N)c(Cl)cc1C(=O)OCCN1CCC(CNC(=O)c2cccs2)CC1	< 10	20	
COc1cc(N)c(Cl)cc1C(=O)OCCN1CCC(CNC(=O)c2ccc(C)nc2O)CC1	10	10	
COc1cc(N)c(Cl)cc1C(=O)OCCN1CCC(NC(=O)c2ccc([N+](=O)[O-])o2)CC1		< 10	
COc1cc(N)c(Cl)cc1C(=O)OCCN1CCC(CNC(=O)c2ccccc2F)CC1	0	20	
COc1cc(N)c(Cl)cc1C(=O)OCCN1CCC(NC(=O)CC(C)C)CC1	10	< 10	
COc1cc(N)c(Cl)cc1C(=O)OCCN1CCC(CNC(=O)CC2CCCCC2)CC1	< -10	20	
COc1cc(N)c(Cl)cc1C(=O)OCCN1CCC(NC(=O)CC2CCCCC2)CC1		< 10	
COc1cc(N)c(Cl)cc1C(=O)OCCN1CCC(NC(=O)Cc2ccccc2Cl)CC1	> 50	10	EC50 [2]: 18 nM; Ki [3]: 5 nM
COc1cc(N)c(Cl)cc1C(=O)OCCN1CCC(CNC(=O)CCCc2ccccc2)CC1	0	20	
COc1cc(N)c(Cl)cc1C(=O)OCCN1CCC(NC(=O)c2ccc(C)nc2O)CC1		< 10	
COc1cc(N)c(Cl)cc1C(=O)OCCN1CCC(NC(=O)CCCCc2ccccc2)CC1		< 10	
COc1cc(N)c(Cl)cc1C(=O)OCCN1CCC(NC(=O)CCCc2ccccc2)CC1	20	20	
COc1cc(N)c(Cl)cc1C(=O)OCCN1CCC(NC(=O)c2ccsc2)CC1	20	10	
COc1cc(N)c(Cl)cc1C(=O)OCCN1CCC(NC(=O)c2ccccc2F)CC1	10	10	
COc1cc(N)c(Cl)cc1C(=O)OCCN1CCC(NC(=O)CCC2CCCCC2)CC1		0	
COc1cc(N)c(Cl)cc1C(=O)OCCN1CCC(NC(=O)CCc2cccs2)CC1	10	10	
COc1cc(N)c(Cl)cc1C(=O)OCCN1CCC(NC(=O)Cc2ccc(Br)cc2)CC1	10	10	
COc1cc(N)c(Cl)cc1C(=O)OCCN1CCC(CNC(=O)CC(C)(C)C)CC1	10	10	
